Test results: PMC10213863 (Cell Reports Medicine, 2023)

Assays:
[1] = target: TLR3 (Homo sapiens, UniProt O15455); assay: Ramos Blue reporter B cell line, Poly; type: cell-based; conditions: Ramos cells; Poly(I:C) stimulation
Summary of the method: (§1)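 Ramos Blue B reporter cells were pre-treated 30 min at 37°C, 5% CO2 with increasing concentrations of test compound or 0.25% v/v DMSO. They were then stimulated with the respective agonist, and reporter activity was read.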

[2] = target: T1, TLR4 (Homo sapiens, UniProt O00206); assay: Human whole blood assay, LPS-TNF; type: cell-based
T1 sequence (O00206 24-839): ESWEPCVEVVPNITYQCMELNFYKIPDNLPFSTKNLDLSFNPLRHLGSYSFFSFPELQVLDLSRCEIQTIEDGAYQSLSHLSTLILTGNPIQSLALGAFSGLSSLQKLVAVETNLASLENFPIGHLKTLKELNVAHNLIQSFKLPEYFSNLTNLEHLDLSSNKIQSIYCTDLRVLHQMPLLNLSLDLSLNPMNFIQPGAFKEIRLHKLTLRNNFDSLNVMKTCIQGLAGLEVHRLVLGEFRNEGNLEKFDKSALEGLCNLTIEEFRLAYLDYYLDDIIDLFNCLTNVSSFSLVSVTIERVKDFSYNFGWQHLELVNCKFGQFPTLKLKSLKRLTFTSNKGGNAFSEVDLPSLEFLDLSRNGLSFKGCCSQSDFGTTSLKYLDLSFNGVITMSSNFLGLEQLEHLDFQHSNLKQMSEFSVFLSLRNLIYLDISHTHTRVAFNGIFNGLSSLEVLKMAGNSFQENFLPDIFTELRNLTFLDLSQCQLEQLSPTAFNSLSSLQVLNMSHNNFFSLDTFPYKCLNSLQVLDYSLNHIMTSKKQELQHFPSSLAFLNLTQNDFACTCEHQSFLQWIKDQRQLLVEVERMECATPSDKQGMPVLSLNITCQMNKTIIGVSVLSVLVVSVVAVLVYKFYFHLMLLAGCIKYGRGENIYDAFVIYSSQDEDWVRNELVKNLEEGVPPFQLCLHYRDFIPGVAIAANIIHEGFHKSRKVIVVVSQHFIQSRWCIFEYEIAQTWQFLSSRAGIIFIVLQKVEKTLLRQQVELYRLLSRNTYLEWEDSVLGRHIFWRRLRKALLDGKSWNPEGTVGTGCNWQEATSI
T1 sequence (Q9Y6Y9 19-160 partner): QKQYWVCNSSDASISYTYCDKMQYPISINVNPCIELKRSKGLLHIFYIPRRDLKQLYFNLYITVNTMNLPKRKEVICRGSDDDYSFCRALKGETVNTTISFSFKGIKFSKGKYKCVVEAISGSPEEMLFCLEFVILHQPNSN
Summary of the method: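 Fresh human blood or 129/Sv mouse blood was taken into citrate and diluted 1:1 with RPMI1640. It was pre-incubated 30 min at 37°C, 5% CO2 with increasing concentrations of test compound or 0.25% v/v DMSO (final). Blood was then stimulated with TLR agonists at doses from earlier work, or with R848 (3 μM), and cytokines were quantified. Viability was checked by ATPlite luminescence.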

[3] = system: TLR7/8; assay: Human PBMC cytokine release, TLR7/8 agonists ssRNA or R848; type: cell-based; conditions: human PBMCs, IL-6 as readout
[4] = system: NZB/W F1 mice; assay: Mouse NZB/W F1 model of lupus, MHV370 in food; type: in vivo
Summary of the method: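 NZB/W F1 mice entered at 23 weeks and were randomized into groups of 14 (mean proteinuria 0.1–0.5 mg/mL). They were dosed with test compound in food. Weight was recorded twice weekly; proteinuria weekly by quantitative protein assay (BSA standard). Serum IgG autoantibodies were measured by ELISA at 1:100 or 1:300, with DWEYS peptide for NMDAR, HRP anti-IgG (1:10′000) and TMB. Kidney IgG was stained by IHC; positive/total area was averaged over ten sections per mouse.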

[5] = target: TLR1/2 (Homo sapiens, UniProt O60603+Q15399); assay: Ramos Blue reporter B cell line, Pam3CSK4 stimulation; type: cell-based; conditions: Ramos cells; up to 10 μM; n = 4, data not shown
Chain of TLR1/2 (Q15399 25-786): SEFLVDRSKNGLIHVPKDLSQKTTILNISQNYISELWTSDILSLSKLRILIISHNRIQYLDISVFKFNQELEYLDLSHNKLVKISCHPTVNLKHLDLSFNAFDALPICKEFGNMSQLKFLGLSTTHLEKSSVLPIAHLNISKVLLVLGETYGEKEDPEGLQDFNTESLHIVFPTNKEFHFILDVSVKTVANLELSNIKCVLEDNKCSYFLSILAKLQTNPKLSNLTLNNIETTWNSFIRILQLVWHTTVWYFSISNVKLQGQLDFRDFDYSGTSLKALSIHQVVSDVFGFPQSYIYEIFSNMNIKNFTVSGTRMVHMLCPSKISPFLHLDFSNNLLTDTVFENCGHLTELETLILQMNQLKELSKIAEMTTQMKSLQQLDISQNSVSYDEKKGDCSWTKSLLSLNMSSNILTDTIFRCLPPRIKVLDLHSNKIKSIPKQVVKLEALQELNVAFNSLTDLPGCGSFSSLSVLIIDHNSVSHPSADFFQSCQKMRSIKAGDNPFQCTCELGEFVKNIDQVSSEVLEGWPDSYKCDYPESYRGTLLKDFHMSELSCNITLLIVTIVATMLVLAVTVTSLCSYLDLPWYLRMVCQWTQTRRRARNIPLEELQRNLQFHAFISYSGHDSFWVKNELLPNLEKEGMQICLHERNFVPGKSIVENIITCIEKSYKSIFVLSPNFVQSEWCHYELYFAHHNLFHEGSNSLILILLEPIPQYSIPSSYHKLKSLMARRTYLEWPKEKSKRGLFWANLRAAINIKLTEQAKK
Chain of TLR1/2 (O60603 21-784): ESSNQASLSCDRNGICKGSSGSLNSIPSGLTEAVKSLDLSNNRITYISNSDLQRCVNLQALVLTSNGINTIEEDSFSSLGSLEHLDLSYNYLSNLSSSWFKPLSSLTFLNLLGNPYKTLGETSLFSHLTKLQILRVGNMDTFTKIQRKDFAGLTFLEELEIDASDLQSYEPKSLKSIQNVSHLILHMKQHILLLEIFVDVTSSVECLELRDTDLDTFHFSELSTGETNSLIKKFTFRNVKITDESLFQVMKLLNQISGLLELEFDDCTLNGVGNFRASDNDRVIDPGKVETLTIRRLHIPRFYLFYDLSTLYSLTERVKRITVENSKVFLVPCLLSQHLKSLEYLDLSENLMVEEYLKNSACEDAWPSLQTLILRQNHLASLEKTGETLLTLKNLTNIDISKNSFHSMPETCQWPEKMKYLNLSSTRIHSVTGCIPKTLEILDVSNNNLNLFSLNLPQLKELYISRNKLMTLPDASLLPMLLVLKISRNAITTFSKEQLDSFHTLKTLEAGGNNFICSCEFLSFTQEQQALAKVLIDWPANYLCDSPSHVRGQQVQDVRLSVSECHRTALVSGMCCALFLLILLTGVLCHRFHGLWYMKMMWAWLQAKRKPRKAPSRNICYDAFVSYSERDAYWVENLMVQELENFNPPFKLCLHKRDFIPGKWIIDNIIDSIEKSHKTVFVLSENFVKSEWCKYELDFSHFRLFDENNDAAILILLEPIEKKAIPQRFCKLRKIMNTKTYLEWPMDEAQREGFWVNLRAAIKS
Summary of the method: as §1

[6] = target: T1, TLR4; assay: Human PBMC cytokine secretion, TLR4 agonist; type: cell-based; conditions: human PBMCs; up to 10 μM; n = 5 donors
Summary of the method: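 Human PBMCs were pre-incubated 30 min with test compound, then stimulated with the respective TLR or IL-1R agonist at doses from earlier work. Cytokines in supernatants were quantified by immunoassay. Viability across the dose range was checked by CellTiter-Glo.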

[7] = 0.1% MHV370 in food, kidney histology
[8] = MHV370-laced food, at termination

Chain of TLR3 (O15455 24-904): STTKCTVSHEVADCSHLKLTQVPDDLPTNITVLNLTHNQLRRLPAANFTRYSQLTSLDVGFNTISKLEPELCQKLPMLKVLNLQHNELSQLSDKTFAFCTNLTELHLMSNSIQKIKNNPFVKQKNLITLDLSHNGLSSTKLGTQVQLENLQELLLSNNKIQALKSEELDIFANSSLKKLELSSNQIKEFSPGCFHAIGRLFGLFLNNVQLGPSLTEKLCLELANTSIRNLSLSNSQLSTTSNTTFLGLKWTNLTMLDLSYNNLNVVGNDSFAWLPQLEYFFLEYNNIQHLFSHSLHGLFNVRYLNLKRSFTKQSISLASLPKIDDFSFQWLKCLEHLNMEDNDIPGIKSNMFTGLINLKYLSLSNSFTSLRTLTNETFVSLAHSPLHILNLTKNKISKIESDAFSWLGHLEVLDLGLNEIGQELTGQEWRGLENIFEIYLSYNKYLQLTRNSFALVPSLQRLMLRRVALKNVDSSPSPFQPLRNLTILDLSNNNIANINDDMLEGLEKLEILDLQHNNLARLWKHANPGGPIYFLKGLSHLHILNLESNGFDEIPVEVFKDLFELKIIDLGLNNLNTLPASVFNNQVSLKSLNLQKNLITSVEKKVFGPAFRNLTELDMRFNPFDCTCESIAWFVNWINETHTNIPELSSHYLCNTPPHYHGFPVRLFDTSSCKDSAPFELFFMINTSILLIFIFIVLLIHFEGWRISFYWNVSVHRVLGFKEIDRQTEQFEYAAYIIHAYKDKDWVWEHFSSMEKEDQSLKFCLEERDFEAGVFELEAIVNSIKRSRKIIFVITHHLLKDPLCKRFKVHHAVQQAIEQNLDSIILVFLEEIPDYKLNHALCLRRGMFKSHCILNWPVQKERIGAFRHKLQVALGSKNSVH

Cc1cc(N2CCc3c(c(C)nn3CC34CCC(NC(=O)[C@@H]5COCCN5)(CC3)CC4)C2)c2cnn(C)c2n1 [MHV370, (S)-N-(4-((5-(1,6-dimethyl-1H-pyrazolo[3,4-b]pyridin-4-yl)-3-methyl-4,5,6,7-tetrahydro-1H-pyrazolo[4,3-c]pyridin-1-yl)methyl)bicyclo[2.2.2]octan-1-yl)morpholine-3-carboxamide]
inhibitory activity against TLR3 [1]: no or very limited inhibitory activity
activity following TLR4 activation [2]: inactive
mode of antagonism (Schild analysis) [3]: competitive and reversible antagonist
inhibition of proteinuria at low dose ([4]; 0.01% MHV370 in food): already achieved
IgG deposits in the glomeruli [4, 7]: reduced
glomerulopathy [4, 7]: reduced
infiltration of kidneys with CD45R+ B cells [4, 7]: reduced
infiltration of kidneys with CD138+ plasma cells [4, 7]: reduced
proteinuria ([4]; MHV370-laced food): effectively prevented
blood urea nitrogen (BUN) [4, 8]: moderately reduced
serum levels of CXCL13 [4, 8]: significantly reduced
IgG autoantibody levels against NMDAR ([4]; serum at termination): reduced
IgG autoantibody levels against Smith (Sm) ([4]; serum at termination): reduced
IgG autoantibody levels against ribosomal P (RiboP) ([4]; serum at termination): reduced
serum antibodies against double-stranded DNA (dsDNA) ([4]; serum at termination): not reduced
serum antibodies against histones ([4]; serum at termination): not reduced
interference with TLR1/2-driven activity [5]: did not interfere
interference with cytokine secretion, TLR4 agonist [6]: did not significantly interfere
